Compound activity (PubChem)
Hits are enriched below; roughly 0.79% of the tested compounds scored in any of these assays.
mIAP inh: inhibitors of mouse IAP, primary screen, biochemical, luminescence, uHTS; inhibition, % at 10 µM; purified mouse IAP, CDP-Star luminescence, 30 min; 330,000 tested, 0.2% active; intestinal alkaline phosphatase [Mus musculus];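 active means inhibition of at least 40% at 10 µM in the primary screen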;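 further: plate controls were DMSO with enzyme for no effect and no enzyme wells for full effect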
hIAP inh: human IAP inhibitors, primary screen, biochemical, luminescence, uHTS | Intestinal-type alkaline phosphatase (Homo sapiens), P09923 | inhibition, % at 10 µM | 330,000 tested, 0.12% active | purified IAP, CDP-Star luminescence, 30 min;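 active means inhibition reaching a set limit with compound at 10 µM in the primary screen, cut at about 35% in these data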;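 further: plate controls were DMSO wells with enzyme for no effect and no-enzyme buffer wells for full effect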
Target sequence (P09923 whole entry, looked up): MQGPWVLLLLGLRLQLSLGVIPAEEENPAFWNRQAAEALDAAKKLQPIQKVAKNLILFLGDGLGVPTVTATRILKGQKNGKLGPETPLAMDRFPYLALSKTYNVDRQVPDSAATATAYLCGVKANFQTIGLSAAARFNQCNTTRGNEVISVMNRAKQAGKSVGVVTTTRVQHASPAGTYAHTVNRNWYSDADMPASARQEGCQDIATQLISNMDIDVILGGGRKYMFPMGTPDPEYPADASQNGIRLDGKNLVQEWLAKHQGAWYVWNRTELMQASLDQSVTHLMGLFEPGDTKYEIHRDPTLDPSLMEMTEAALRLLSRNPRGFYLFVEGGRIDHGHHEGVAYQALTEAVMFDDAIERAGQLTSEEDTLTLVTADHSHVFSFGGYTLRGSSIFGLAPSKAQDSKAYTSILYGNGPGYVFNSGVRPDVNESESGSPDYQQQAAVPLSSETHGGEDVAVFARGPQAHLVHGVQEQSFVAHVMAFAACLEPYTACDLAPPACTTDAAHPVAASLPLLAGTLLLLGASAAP
bIAP inhibitor: bovine intestinal alkaline phosphatase inhibitors, primary screen, selectivity assay for TNAP inhibitor project, biochemical, bovine IAP, CDP-star luminescence; 190,000 tested, under 10 active; purified bovine IAP, 30 min; AID 1019, 2008; inhibition, % at 20 µM;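 active means over 50% inhibition of intestinal alkaline phosphatase at 20 µM in the single-dose screen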
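Assay system – bovine IAP enzyme · Quantity – bovine IAP at 1/65,000,000 final dilution · Detection – CDP-star luminescence signal · Times – 30 min reaction at room temperature · Also added – CDP-star substrate at 30 µM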
mIAP activ: activators of mouse IAP, primary screen, biochemical, luminescence, uHTS | 330,000 tested, 0.24% active | activation factor at 10 µM | muIAP, CDP-Star luminescence, 30 min; stronger effect = higher value; 1 = vehicle-only enzyme signal, 0 = enzyme-free wells | intestinal alkaline phosphatase [Mus musculus];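 active means activation factor of at least 2 at 20 µM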
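also added = chemiluminescent substrate CDP-Star | test system = mouse IAP enzyme | signal = chemiluminescence readout | compound = DMSO-dissolved test compounds | incubation = 30 min at room temperature | benchmarks = DMSO wells, no-enzyme wells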
hIAP act: human IAP activators, primary screen, biochemical, luminescence, uHTS; activation factor at 10 µM; 330,000 tested, 0.16% active; Intestinal-type alkaline phosphatase (Homo sapiens), P09923; AID 2524, 2010; purified human IAP, CDP-Star luminescence, 30 min; stronger effect = higher value; 1 = vehicle-only enzyme, 0 = enzyme-free background;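 active means activation factor of the enzyme at least 2-fold when tested at 20 µM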
bIAP activator: bovine intestinal alkaline phosphatase activators, primary screen, biochemical, bovine IAP, CDP-star luminescence; alkaline phosphatase, intestinal [Bos taurus]; AID 1016, 2008; activation factor at 20 µM; 200,000 tested, 0.17% active; purified bovine IAP, 30 min; stronger effect = higher value; fold of DMSO-control signal, blank-subtracted;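 active means activation factor of 2 or more at 20 µM, a signal rise over negative controls twice the positive control's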
Starred values were filed as active, the others as inactive; i = inactive; / = not tested or not shown.

SMILES	mIAP inh	hIAP inh	bIAP inhibitor	mIAP activ	hIAP act	bIAP activator
Fc1ccc(C2CC(c3cccs3)=NN2c2ccccc2)cc1 (stereo not given)	-130	-44	-70	2.3*	1.4	1.7
COc1ccc(C2=NOC(Cn3nc(-c4ccccc4)cc3C(=O)NCc3cccc(C(F)(F)F)c3)C2)cc1 (stereo not given)	-224	-8	/	3.2*	1.1	/
CCOc1ccc(NC(=O)CC(c2ccccc2)c2ccc(F)cc2)cc1 (stereo not given)	-117	-16	47	2.2*	1.2	0.5
Cc1cccc(NC(=S)NC(C)CCc2ccccc2)c1 (stereo not given)	-117	-8	38	2.2*	1.1	0.6
CSc1ccccc1NC(=O)Nc1ccc(F)c(Cl)c1	-128	20	1	2.3*	0.81	1
CC1=C(C(=O)OCCC#N)C(c2cc3c(cc2Br)OCO3)NC(=O)N1 (stereo not given)	-14	-9	/	1.1	1.1	/
CCOC(=O)C1=C(C)NC(C)=C(C(=O)OCC)C1C(=O)OCC(=O)N(C)Cc1ccccc1	-7	-1	/	1.1	1	/
Cc1ccc(-n2ncc3c(N4CCCC(C)C4)ncnc32)c(C)c1 (stereo not given)	44*	-11	/	0.56	1.1	/
CC(=O)NC(=S)Nc1ccc(NC(=S)NC(=O)/C=C/c2ccco2)cc1	15	10	/	0.85	0.91	/
COC(=O)c1ccc(NC(=S)NC2CCCCC2C)cc1 (stereo not given)	-157	-14	-32	2.6*	1.1	1.3
COc1ccccc1NS(=O)(=O)c1cc(NC(=O)Nc2ccc(Cl)cc2Cl)ccc1N1CCCCC1	-244	-11	5	3.4*	1.1	0.9
NS(=O)(=O)c1ccc(CCNC(=O)c2cc3ccccc3oc2=O)cc1	-2	-6	/	1	1.1	/
FC(F)(F)c1ccc(NC(=S)NCc2ccccc2)cc1	-100	-10	13	2*	1.1	0.9
Cc1ccc(NC(=S)NCc2ccc(F)cc2)cc1	-45	-6	/	1.4	1.1	/
O=C1CCC(c2ccccc2)=NN1Cc1c(F)cccc1Cl	11	-3	-1	0.89	1	1
COc1ccc(S(=O)(=O)/N=C2/NC(=O)/C(=C/c3ccco3)S2)cc1	57*	-8	-5	0.43	1.1	1.1
CCOC(=O)N1CCC(NC(=O)c2oc3c(C)c(C)ccc3c2C)CC1	-1	-21	/	1	1.2	/
S=C(NCc1ccco1)Nc1ccc(Cl)c(Cl)c1	-130	-11	24	2.3*	1.1	0.8
Cc1cc(-c2nn3c(C)nnc3s2)ccc1NC(=O)C(C)(C)C	18	-10	/	0.82	1.1	/
O=C(O)CCC(=O)N1CCN(c2ncccn2)CC1	-10	-2	/	1.1	1	/
Cc1cc(-c2ccco2)n(-c2ccccc2)n1	3	7	-9	0.97	0.93	1.1
O=C(Nc1cccc(Cl)c1)N1CCN(C2c3ccccc3-c3ccccc32)CC1	-109	16	/	2.1*	0.84	/
Cc1cccc(NC(=O)C2C(c3ccccc3)C2(Cl)Cl)c1 (stereo not given)	-147	-20	1	2.5*	1.2	1
COc1cc(NC(=O)COC(=O)CO/N=C(\C)c2ccc3c(c2)OCO3)cc(OC)c1OC	-7	-2	/	1.1	1	/
CC(C)(C)OC(=O)NCCCC[C@@H](C(=O)NCCCCCCCCCCC(=O)N1CCN(C(=O)OC(C)(C)C)CC1)n1cc(CCO)nn1	-22	17	/	1.2	0.83	/
SMILES	mIAP inh	hIAP inh	bIAP inhibitor	mIAP activ	hIAP act	bIAP activator
COc1ccc(OCC(O)Cn2c(=N)n(Cc3ccccc3)c3ccccc32)cc1 (stereo not given)	-4	-9	-178	1	1.1	2.8*
COc1ccc(C(=O)NNC(=S)NC(=O)/C=C/c2cccs2)cc1	21	-25	-9	0.79	1.3	1.1
O=C(CCC1CCCCC1)Nc1nccs1	4	-9	16	0.96	1.1	0.8
CCN1C(=O)/C(=C2\C=Cc3ccccc3N2CC)SC1=S	41*	30	25	0.59	0.7	0.7
C#CCOCCOCCOCCNc1nc(N2CCN(C(=O)CCCCCCCCCCNC(=O)Cn3cc(CCCCCN)nn3)CC2)nc(N2CCN(C(=O)CCCCCCCCCCNC(=O)[C@@H]([C@H](C)O)n3cc(C)nn3)CC2)n1	-35	2	/	1.3	0.98	/
CCC(C)c1ccc(C(C)NC(=S)NCc2ccc(F)cc2)cc1 (stereo not given)	-157	-9	/	2.6*	1.1	/
CCc1ccc(C(C)NC(=S)NCc2ccc(F)cc2)cc1 (stereo not given)	-109	-41	/	2.1*	1.4	/
COc1ccc(/C=C/c2onc(C)c2S(=O)(=O)N2CCC(C(=O)N3CCC(C)CC3)CC2)cc1	18	-12	/	0.82	1.1	/
COc1cc(C)ccc1OCc1cc(C(=O)N(Cc2nccn2C)C(C)C)no1	4	23	/	0.96	0.77	/
CC(C)CNS(=O)(=O)c1ccc(NC(=O)Cn2nc(-c3ccc(F)cc3)ccc2=O)cc1	-7	-180	27	1.1	2.8*	0.7
CN(C)NC(=S)Nc1cccc(C(F)(F)F)c1	6	11	/	0.94	0.89	/
CC1CC(=O)N(CC(=O)Nc2ccc(F)cc2)c2ccccc2S1(=O)=O (stereo not given)	2	-21	/	0.98	1.2	/
COc1ccc(NC(=O)CSc2nnc(-c3ccco3)c(-c3ccco3)n2)cc1OC	18	1	/	0.82	0.99	/
O=C(c1noc2c1CCCC2)N1CCC(CO)(Cc2ccccc2Cl)CC1	6	-9	2	0.94	1.1	1
Cc1ccc(NC(=O)Nc2ccc(F)c(Cl)c2)cc1	-188	-14	31	2.9*	1.1	0.7
CCN(CC)CCn1c(=N)n(CC(=O)c2ccc(C)cc2)c2ccccc21	41*	-3	/	0.59	1	/
Cc1ccc2c(c1)C1NC(=S)NC(C)(O2)C1C(=O)Nc1ccc(Cl)cc1 (stereo not given)	-102	3	1	2*	0.97	1
C=CCN=C(NC#N)SCC(=O)NCc1ccccc1	4	-14	-124	0.96	1.1	2.2*
Nc1ccc(S(=O)(=O)NNC(=O)C(=O)NNc2ccccn2)cc1	27	-166	-30	0.73	2.7*	1.3
CNc1nc2c(c(=O)[nH]c(=O)n2C)n1CCCc1ccccc1	4	-6	/	0.96	1.1	/
